Results taken from ChEMBL document CHEMBL1821687, “Discovery, synthesis, and biological evaluation of novel SMN protein modulators” (J Med Chem, 2011).

How the values were obtained:
[1] = target: Survival motor neuron protein (Homo sapiens) (UniProt Q16637); assay: Activation of SMN expressed in HEK293 cells assessed as rate of induction by SMN2-promotor driven luciferase reporter gene assay relative to basal level; format: cell-based; parameters: concentration or dose not given beside the values
Chain of Survival motor neuron protein (Homo sapiens) (Q16637 whole entry): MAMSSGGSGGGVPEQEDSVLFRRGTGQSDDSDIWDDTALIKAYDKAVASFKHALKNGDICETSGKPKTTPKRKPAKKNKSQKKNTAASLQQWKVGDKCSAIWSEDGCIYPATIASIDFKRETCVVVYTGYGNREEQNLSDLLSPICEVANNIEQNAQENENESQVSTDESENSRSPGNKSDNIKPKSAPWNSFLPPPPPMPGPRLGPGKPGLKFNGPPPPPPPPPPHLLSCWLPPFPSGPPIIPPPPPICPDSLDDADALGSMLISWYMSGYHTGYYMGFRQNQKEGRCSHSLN
Summary of the method: (§1)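 HEK-293 cells stably carrying the SMN2 reporter construct, kept in DMEM with 10% FCS, glutamax, pyruvate, pen/strep and 200 µg/mL hygromycin, and assayed without hygromycin. 2,000 cells/well were plated and adhered overnight at 37 °C, 5% CO2. Compounds were added as a 7-point titration, 50 µM to 25 nM final, in 0.46% DMSO, for 30–36 h. OneGlo luminescence was normalized to 4.5 mM sodium butyrate (100%) and DMSO (0%).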

[2] = target: Survival motor neuron protein (Homo sapiens) (UniProt Q16637); assay: Activation of SMN expressed in HEK293 cells assessed as concentration required to reach 50% of maximum luciferase signal by SMN2-promotor driven luciferase reporter gene assay; format: cell-based; summary of the method: as §1

Compound | Activity [1] [%] | Activity [2] [µM]
NC(=O)C1CCN(c2nccc(-c3ccc4c(c3)OCCCO4)n2)CC1 | 234 | 1.54
CC(=O)NC1CCN(c2nc(-c3ccc(Br)cc3)cs2)CC1 | -57 | 15.4
NC(=O)C1CCN(c2nccc(-c3ccc4c(c3)OCCO4)n2)CC1 | 364 | 1.22
NC(=O)C1CCN(c2ncc(-c3ccc4c(c3)OC(F)(F)O4)s2)CC1 | 598 | 0.194
NC(=O)C1CCN(c2nc(-c3ccc(OC(F)(F)F)cc3)cs2)CC1 | 297 | 3.07
O=C(NCCc1ccccc1)C1CCN(c2nc(-c3ccc(Br)cc3)cs2)CC1 | 32 | 6.13
NC(=O)C1CCN(c2nc(-c3ccc(F)cc3)cs2)CC1 | 288 | 3.87
NC(=O)C1CCN(c2nccc(-c3ccc(Br)cc3)n2)CC1 | 387 | 0.387
CC(C)(C)c1ccc(-c2csc(N3CCC(C(N)=O)CC3)n2)cc1 | 243 | 3.87
CCOc1ccc(-c2csc(N3CCC(C(N)=O)CC3)n2)cc1 | 212 | 3.87
CN(C)c1cccc(-c2csc(N3CCC(C(N)=O)CC3)n2)c1 | 504 | 0.97
CN(C)c1cccc(-c2cc(N3CCC(C(N)=O)CC3)ncn2)c1 | 81 | 3.87
CN(C)c1cccc(-c2ccnc(N3CCC(C(N)=O)CC3)n2)c1 | 446 | 0.772
CN(C)c1cccc(-c2nccc(N3CCC(C(N)=O)CC3)n2)c1 | 306 | 12.2
COc1ccc(-c2csc(N3CCC(C(N)=O)CC3)n2)cc1 | 209 | 7.72
NC(=O)C1CCN(c2ncc(-c3cccc(N4CCCC4)c3)s2)CC1 | 685 | 0.387
CN(C)c1cccc(-c2nnc(N3CCC(C(N)=O)CC3)s2)c1 | 448 | 0.387
c1c[nH]c(C2CCN(c3ncc(-c4ccc5c(c4)OCCCO5)s3)CC2)n1 | 129 | 2.44
NC(=O)C1CCN(c2nc(-c3ccc4c(c3)OCO4)cs2)CC1 | 359 | 2.44
NC(=O)C1CCN(c2nc(-c3cccc([N+](=O)[O-])c3)cs2)CC1 | 20 | 3.87
CC(=O)c1ccc(-c2csc(N3CCC(C(N)=O)CC3)n2)cc1 | 130 | 12.2
